In PMC6568317 (ACS chemical biology, 2017):

Experiments:
[1] = biological target: T1, Saccharomyces cerevisiae adenine phosphoribosyltransferase (ScAPRT) (Saccharomyces cerevisiae, UniProt P49435); conditions: read-out: KM for PRPP (ScAPRT); previously reported substrate KM; cited from earlier work
T1 sequence (P49435 1-187): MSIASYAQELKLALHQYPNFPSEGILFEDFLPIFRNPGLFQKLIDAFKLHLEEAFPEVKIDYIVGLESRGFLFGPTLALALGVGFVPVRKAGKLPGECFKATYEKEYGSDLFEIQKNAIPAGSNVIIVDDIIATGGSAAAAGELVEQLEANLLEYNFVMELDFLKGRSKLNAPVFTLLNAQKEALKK

[2] = biological target: T1, Saccharomyces cerevisiae adenine phosphoribosyltransferase (ScAPRT); test: ScAPRT inhibition assay; format: biochemical
[3] = biological target: T2, Plasmodium falciparum orotate phosphoribosyltransferase (PfOPRT) (Plasmodium falciparum, UniProt Q8I3Y0); test: PfOPRT inhibition assay; format: biochemical
T2 sequence (Q8I3Y0 1-281): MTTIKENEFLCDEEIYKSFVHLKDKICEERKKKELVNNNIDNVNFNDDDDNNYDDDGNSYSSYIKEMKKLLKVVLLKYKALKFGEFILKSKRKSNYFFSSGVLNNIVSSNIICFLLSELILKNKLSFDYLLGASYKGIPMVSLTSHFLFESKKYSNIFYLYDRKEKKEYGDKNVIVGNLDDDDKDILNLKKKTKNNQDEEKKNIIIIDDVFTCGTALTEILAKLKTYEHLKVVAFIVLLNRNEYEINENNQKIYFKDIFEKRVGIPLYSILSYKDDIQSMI

[4] = biological target: T3, human orotate phosphoribosyltransferase (HsOPRT) (Homo sapiens, UniProt P11172); test: HsOPRT inhibition assay; format: biochemical; conditions: for inhibition of HsOPRT: at D-DIAB or L-DIAB concentrations of 200 μM
T3 sequence (P11172 1-214 limits assumed): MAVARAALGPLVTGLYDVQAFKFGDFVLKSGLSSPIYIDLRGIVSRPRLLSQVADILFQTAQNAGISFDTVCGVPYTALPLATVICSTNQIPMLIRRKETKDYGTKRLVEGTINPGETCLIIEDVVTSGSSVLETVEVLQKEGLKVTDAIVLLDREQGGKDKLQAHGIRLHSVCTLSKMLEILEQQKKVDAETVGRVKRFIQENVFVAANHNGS
How it was run: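 Human OPRT, 200 nM, at 25 °C in 50 mM Tris-HCl pH 8.0 with 5 mM MgCl₂. Substrates are 500 μM orotidine 5′-monophosphate and 1 mM pyrophosphate, with bis-phosphate iminoaltritol test compound present. Reaction followed by absorbance at 266 nm. Ki derived from initial rates measured in triplicate.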

selectivity for D-DIAB over L-DIAB in PfOPRT inhibition ([3]; ratio of Ki values, Table 1) [fold] | Structure (SMILES) | Km [1] [µM] | Ki [2] [µM] | Ki [3] [µM] | Ki [4] [µM] | inhibition of HsOPRT [4]
 | O=P(O)(O)OC[C@H]1O[C@H](OP(=O)(O)OP(=O)(O)O)[C@H](O)[C@@H]1O [PRPP, 5-phospho-α-D-ribosyl 1-pyrophosphate] | 20 |  |  |  | 
 | O=P(O)(O)OC[C@H]1N[C@H](COP(=O)(O)O)[C@@H](O)[C@H]1O (stereo in doubt) [L-DIAB, L-2,5-dideoxy-2,5-imino-altritol 1,6-bisphosphate] |  | 14.9 ± 2.9 | 103 ± 17 | > 200 | no apparent inhibition
3 | O=P(O)(O)OC[C@H]1N[C@H](COP(=O)(O)O)[C@@H](O)[C@@H]1O [D-DIAB, D-2,5-dideoxy-2,5-imino-altritol 1,6-bisphosphate] |  |  |  |  | no apparent inhibition
